# Compound activity deposited in PubChem by several laboratories.
# SR-BI DiI inh = blocks mouse SR-BI lipid uptake from DiI-HDL. actives 0.96% (n = 320,000). AID 488896. inhibition, % at 12.5 µM. Q61009. ldlA[mSR-BI] CHO cells, DiI-HDL uptake fluorescence, 3 h;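 active = mean replicate inhibition of at least 70% and a set share of replicates each scoring 70 or more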
# Target sequence (Q61009 whole entry, looked up): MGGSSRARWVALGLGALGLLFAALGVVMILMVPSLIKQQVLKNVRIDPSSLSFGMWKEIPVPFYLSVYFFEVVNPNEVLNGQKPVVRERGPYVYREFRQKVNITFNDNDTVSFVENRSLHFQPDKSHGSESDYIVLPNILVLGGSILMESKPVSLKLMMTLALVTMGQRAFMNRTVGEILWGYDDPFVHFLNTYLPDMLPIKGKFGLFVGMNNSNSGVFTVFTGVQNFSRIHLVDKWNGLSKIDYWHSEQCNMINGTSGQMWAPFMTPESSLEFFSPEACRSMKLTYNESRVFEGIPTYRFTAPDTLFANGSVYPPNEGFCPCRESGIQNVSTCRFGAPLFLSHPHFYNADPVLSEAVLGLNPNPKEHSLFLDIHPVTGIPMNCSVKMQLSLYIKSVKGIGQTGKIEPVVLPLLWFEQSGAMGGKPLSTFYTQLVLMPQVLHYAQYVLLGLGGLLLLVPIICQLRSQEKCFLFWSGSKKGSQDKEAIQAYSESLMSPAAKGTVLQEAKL
# SR-BI DiI-HDL act = activators of SR-BI mediated HDL lipid uptake; activation, % at 12.5 µM; AID 504775; CHO ldlA[mSR-BI] cells, DiI-HDL uptake fluorescence, 3 h; 100 = double the neutral-control signal; actives 0.096% (n = 320,000);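 active = mean replicate activation of at least 60% and every replicate at or above 60%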
#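 System: LDL receptor-deficient CHO ldlA cells overexpressing murine SR-BI | Timing: 3 h uptake period with compound, 37 °C | Medium: HEPES-buffered (25 mM, pH 7.4) F12 plus 0.5% BSA | Dosing: Single-point compound dose | Signal: Bottom-read fluorescence, 550/595 nm | Read-out: Retained DiI signal reflecting DiI-HDL uptake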
# CaV13 ICDI inh = Primary screen for inhibitors of IQ motif and Ca2+-dependent inactivation inhibitor domain binding in CACNA1D, Förster resonance energy transfer in living cells, …; HEK cells, CFP/YFP FRET ICDI-IQ, plate reader, 10 min; percent FRET-ratio fall versus neutral wells; inhibition, % at 12.3 µM; actives 0.098% (n = 340,000);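 active = mean replicate inhibition of at least 30% and at least 1% of replicates passing that level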
# FN deposit inh = fibronectin deposition inhibition; AH1F fibroblasts, Alexa488-fibronectin deposition fluorescence, overnight; inhibition, % at 12.6 µM; actives 0.086% (n = 350,000);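 active = mean inhibition across replicates of 30% or more, regardless of how many single replicates reach that level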
#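 Test system: AH1F fibroblast monolayer depositing Alexa488-labelled fibronectin into matrix. Input: 10000 cells per well. Technique: fluorescence, ex 485 nm, em 525 nm. Buffer or medium: DMEM plus 2% serum, read in PBS. Timing: 1 h cell adhesion before compound, then overnight fibronectin incubation. Compound: single dose, pinned. Read-out basis: inhibition from reduced deposited-fibronectin fluorescence.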
# Efflux pump mplx = blocks antifungal efflux pumps in multiplex yeast assay | S. cerevisiae Candida pump triplex, Nile Red efflux | inhibition, % at 10 µM | actives 0.44% (n = 330,000) | AID 485275;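 active = plate passing quality check with inhibition over a set limit, or well fluorescence over plate mean plus 4 SD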;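 also: Nile Red retained in pooled yeast measured as flow cytometry median fluorescence; higher means more Nile Red kept so more efflux inhibition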
# Hits are given with their value; . = inactive; / = not tested or not shown; + = active, no number. The list is not random: actives were taken first. Their share in the collection is about 1.2%.
SMILES,SR-BI DiI inh,SR-BI DiI-HDL act,CaV13 ICDI inh,FN deposit inh,Efflux pump mplx
COc1ccc(CNC(=O)C[C@H]2C[C@H]3c4cc(NS(=O)(=O)c5ccc(F)cc5)ccc4O[C@H]3[C@H](CO)O2)cc1,/,/,/,.,/
COc1ccc(-c2cc(C(=O)Nc3ccc(O)cc3)c3ccccc3n2)cc1OC,81,.,.,.,.
CO[C@@H]1CN(C)C(=O)c2cc(NC(=O)C3CCOCC3)ccc2OC[C@H](C)N(C(C)=O)C[C@@H]1C,/,/,/,.,/
O=C(CCCOc1ccc(Cl)cc1Cl)N/N=C/c1cccc([N+](=O)[O-])c1,.,330,.,.,.
COc1cc2c(cc1NC(=O)c1cccc(F)c1)CCCC2,76,.,.,.,.
CC(C)[C@@H]1C(=O)N[C@@H](c2ccccc2)CC=CC[C@H](C)Oc2ccccc2C(=O)N1C (mixture of isomers),/,/,/,.,/
CN(C)CC(=O)N[C@H]1C=C[C@@H](CC(=O)O)O[C@@H]1CO,/,/,/,.,/
CN(C)CC/C=C1\c2ccccc2Sc2ccc(Cl)cc21,.,.,.,.,.
C=CCNc1nc(-c2cccc(OC)c2O)nc2ccccc12,76,.,.,.,.
C[C@H]1CN([C@@H](C)CO)C(=O)c2cccc(NC(=O)c3cnccn3)c2O[C@@H]1CN(C)S(=O)(=O)c1ccc(Cl)cc1,/,/,/,.,/
CCC1CN(C(=O)N2CCC(C(=O)NCCc3ccc(OC)cc3OC)CC2)c2ccccc2O1 (configuration not stated),78,.,.,.,.
COc1ccc(C[C@H]2CCn3cc(nn3)COC[C@@H](Cc3ccccc3)NC2=O)cc1,/,/,/,.,/
COc1ccc(S(=O)(=O)N[C@@H]2C=C[C@H](CC(=O)N3CCC(Cc4ccccc4)CC3)O[C@@H]2CO)cc1,/,/,/,.,/
CCCCc1ccc(/C=C2\C(=O)c3ccccc3C(O)=C2C(=O)OCC)cc1,/,/,/,/,1.1
Cc1sc2ncnc(Nc3ccc(N4CCOCC4)cc3)c2c1-c1ccccc1,76,.,.,.,.
CC(C)OC(=O)Nc1ccc2c(c1)N(C(=O)CCN1CCN(CCO)CC1)c1ccccc1CC2,.,.,.,/,.
COc1ccccc1NC(=O)c1ccc(NC(=O)COC(=O)CC(NC(=O)c2ccccc2Cl)c2ccccc2)cc1 (configuration not stated),81,.,.,.,.
O=C(Nc1ccc2c(c1)OCO2)N[C@H]1C=C[C@H](CC(=O)N2CCN(c3ccccc3)CC2)O[C@@H]1CO,/,/,/,.,/
COc1ccc(C(=O)Nc2ccc(N3CCN(C(=O)c4cccs4)CC3)cc2)cc1Br,72.2,.,.,.,.
O=C(CSc1nnc(-c2ccccc2)n1-c1ccccc1)c1ccc[nH]1,.,.,.,33,.
CC(C)[C@@H]1C(=O)N[C@H](c2ccc3c(c2)OCO3)CC=CC[C@H](C)Oc2ccccc2C(=O)N1C (mixture of isomers),/,/,/,.,/
CO[C@H]1CN(C)C(=O)c2ccc(NC(=O)CC(F)(F)F)cc2OC[C@@H](C)N(CC2CC2)C[C@@H]1C,/,/,/,.,/
CC(=O)N(C)C[C@H]1Oc2cc(-c3cccnc3)ccc2S(=O)(=O)N([C@@H](C)CO)C[C@@H]1C,/,/,/,.,/
CS(=O)(=O)Nc1ccc2c(c1)[C@@H]1C[C@@H](CC(=O)O)O[C@H](CO)[C@@H]1O2,/,/,/,.,/
CCC(=O)Nc1ccc2c(c1)C(=O)N(C)C[C@@H](OC)[C@H](C)CN(Cc1cncnc1)[C@@H](C)CO2,/,/,/,.,/
SMILES,SR-BI DiI inh,SR-BI DiI-HDL act,CaV13 ICDI inh,FN deposit inh,Efflux pump mplx
COc1cc2c(cc1OC)C(=Cc1ccc(N(C)C)cc1)C=C2,76.4,.,.,.,/
N#Cc1cccc(-c2ccc3c(c2)[C@@H]2[C@@H](CCN2C(=O)C2CCCCC2)[C@@H](CO)N3)c1,/,/,/,.,/
O=C(Nc1ccc2nc(N3CCOCC3)sc2c1)c1cc2ccccc2o1,/,/,.,.,/
Cc1cc(C)nc(SCC(=O)OC(C)C(=O)Nc2ccccc2)n1 (configuration not stated),.,62,.,.,.
S=C(NCC1CCCO1)N1CCN(Cc2ccccc2Cl)CC1 (configuration not stated),.,.,+,.,.
CCC1CCc2c(sc(NC(=O)c3cccnc3)c2C(N)=O)C1 (configuration not stated),77,.,.,.,.
CCS(=O)(=O)N1CC2(C1)[C@@H](c1ccccc1)[C@@H](CO)N2C(=O)C1CCC1,/,/,/,.,/
COc1cc(/C=C/C(=O)OCC(=O)N2CCN(S(=O)(=O)c3ccc(C)cc3C)CC2)ccc1OC(F)F,78,.,.,.,/
COCc1cc(C)nc(SCC(=O)Oc2ccc(Cl)cc2)c1C#N,.,.,47,.,.
COc1ccc(NC(=O)C(CC(C)C)NC(=O)C2CCCCC2)c(OC)c1 (configuration not stated),82,.,.,.,.
COc1ccc(S(=O)(=O)Nc2ccc3c(c2)C(=O)N([C@H](C)CO)C[C@H](C)[C@H](CN(C)C(=O)c2ccccc2)OCCCC[C@H](C)O3)cc1,/,/,/,.,/
O=C(Nc1ccc(C(=O)N2CCOCC2)cc1)c1cc(-c2cccnc2)nc2ccc(Br)cc12,81,.,.,/,.
CS(=O)(=O)N1CCN(c2ccccc2NC(=O)c2cc3ccccc3o2)CC1,74.6,.,.,.,.
C[C@@H]1CCCCO[C@@H](CN(C)S(=O)(=O)c2ccc(F)cc2)[C@@H](C)CN([C@@H](C)CO)C(=O)c2cc(NC(=O)CCC(F)(F)F)ccc2O1,/,/,/,.,/
CCC(C)Sc1cc(-c2nc3ccccn3c2NC2CCCCC2)ccc1OC (configuration not stated),.,66,.,.,.
COc1ccc(S(=O)(=O)N2CCC(C)CC2)cc1OC,76,.,.,.,.
COc1cccc(NC(=O)c2cc(-c3ccc(C)o3)nc3ccccc23)c1,77,.,/,/,.
CO[C@H]1CN(C)C(=O)c2cc(NC(=O)c3cnccn3)ccc2OC[C@H](C)N(C)C[C@@H]1C,/,/,/,.,/
CNC(=O)C[C@@H]1CC[C@H]2[C@@H](COc3ccc(NC(=O)c4ccc5c(c4)OCO5)cc3C(=O)N2C)O1,/,/,/,.,/
CNC[C@H]1Oc2ccccc2C(=O)N(C)C[C@@H]1C,/,/,/,.,/
COc1ccccc1/C=N/NC(=O)c1ccc(NC(=O)c2cccc([N+](=O)[O-])c2)cc1,/,/,/,/,.
N#C[C@H]1[C@H](c2ccccc2C2=CCCC2)[C@@H](CO)N1C(=O)NC1CCCC1,/,/,/,.,/
Cc1cccn2c(=O)c3cc(C(=O)NCCN4CCOCC4)c(=N)n(CCCN4CCOCC4)c3nc12,/,/,.,.,.
COc1ccc(NC(=O)c2cc3ccccc3cc2OC)cc1,.,.,.,.,.
